Source: ChEMBL document CHEMBL1681752, “Discovery of novel (4-piperidinyl)-piperazines as potent and orally active acetyl-CoA carboxylase 1/2 non-selective inhibitors: F-Boc and triF-Boc groups are acid-stable bioisosteres for the Boc group” (Bioorg Med Chem, 2011)

How the values were obtained:
[1] = target: Acetyl-CoA carboxylase (Homo sapiens, UniProt Q13085+O00763); assay: Inhibition of human ACC1/2 assessed as [14C]malonyl-CoA synthesis; format: protein assay
Outline: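 Enzyme source: human liver cytosol, ammonium sulfate precipitated (30%) and anion-exchange purified in MOPS pH 7.5 buffer. It is preincubated with compound or DMSO for 30 min at 37 °C in Tris acetate pH 7.5 buffer. Substrates are 2.12 mM ATP, 18.2 mM NaHCO3 and [14C]acetyl-CoA. Unreacted acetyl-CoA is converted to acetyl-carnitine and retained on cation-exchange resin, and eluted [14C]malonyl-CoA is counted. IC50 is the mean of at least two experiments.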

[2] = system: HepG2; assay: Inhibition of fatty acid synthesis in human HepG2 cells assessed as [14C]acetate incorporation after 2 hrs by liquid scintillation counter; format: functional, cell-based; conditions: HepG2, 2 h
Outline: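 HepG2 cells are plated at 3 × 10^5/well and grown 48 h in DMEM/10% FBS. They are serum-starved 1 h in DMEM with 1.5% BSA, with or without compound. Radiolabelled acetate is added for 2 h. Cells are washed, then saponified with KOH for 2 h at 70 °C. After hexane washes and acidification to pH <2, fatty acids are extracted into hexane.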

[3] = Chemical stability of the compound in simulated gastric media assessed as compound recovery at pH 1.2 after 3 hrs by HPLC method; format: physicochemical; conditions: read-out: Stability
Outline: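 Acid stability: compound is held in aqueous solution at pH 1.2 for 3 h at 37 °C. Parent remaining is quantified by HPLC.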

[4] = Metabolic stability in human liver microsomes assessed as compound recovery after 15 mins by LC-MS/MS; format: ADME, Microsome; conditions: read-out: Stability
Outline: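 Compound is incubated at 37 °C with 1 mg/mL human liver microsomes in phosphate buffer with an NADPH-generating system (glucose-6-phosphate, NADP, G6P dehydrogenase) plus MgCl2 and KCl. Levels at 0 and 15 min are measured by LC–MS/MS, and percent remaining is taken from their ratio.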

[5] = target: Acetyl-CoA carboxylase (Rattus norvegicus, UniProt P11497+Q1HEC0); assay: Inhibition of rat ACC1/2 assessed as malonyl-CoA synthesis; format: protein assay
Outline: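 Rat liver cytosolic ACC is preincubated with compound or DMSO for 30 min at 37 °C in Tris acetate pH 7.5 buffer. The reaction uses the liver-ACC substrate mix: 2.12 mM ATP, 18.2 mM NaHCO3 and [14C]acetyl-CoA. Residual acetyl-CoA is removed as acetyl-carnitine on cation-exchange resin, and [14C]malonyl-CoA in the eluate is counted. IC50 is the mean of at least two experiments.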

| SMILES | IC50 [1] | remaining at 3 h [3] | remaining at 0.25 h [4] | IC50 [5] | IC50 [2] |
| --- | --- | --- | --- | --- | --- |
| CCNC(=O)Nc1sc2ccccc2c1C(=O)N1CCN(C2CCN(C(=O)OC(C)(C)C)CC2)CC1 | 24 nM | 23% | – | – | 79 nM |
| CCNC(=O)Nc1sc2ccccc2c1C(=O)N1CCN(C2CCN(C(=O)OC3CCCCC3)CC2)CC1 | 76 nM | – | – | – | 635 nM |
| CCNC(=O)Nc1sc2ccccc2c1C(=O)N1CCN(C2CCN(C(=O)C3CCN(C(C)=O)CC3)CC2)CC1.O=C(O)/C=C\C(=O)O | 74 nM | – | – | – | – |
| CCNC(=O)Nc1sc2ccccc2c1C(=O)N1CCN(C2CCN(C(=O)C3CCCC3)CC2)CC1.O=C(O)/C=C\C(=O)O | 49 nM | – | – | – | 309 nM |
| CCNC(=O)Nc1sc2ccccc2c1C(=O)N1CCN(C2CCN(C(=O)OCC)CC2)CC1 | 55 nM | – | – | – | 228 nM |
| CCNC(=O)Nc1sc2cccnc2c1C(=O)N1CCN(C2CCN(C(=O)OC(C)(C)C(F)(F)F)CC2)CC1 | 12 nM | – | 13% | – | 49 nM |
| CCNC(=O)Nc1sc2cc(F)ccc2c1C(=O)N1CCN(C2CCN(C(=O)OC(C)(C)C(F)(F)F)CC2)CC1 | 62 nM | – | 17% | – | – |
| CCNC(=O)Nc1sc2ccccc2c1C(=O)N1CCN(C2CCN(C(=O)OC(C)C)CC2)CC1 | 28 nM | – | 3% | – | 208 nM |
| CCNC(=O)Nc1sc2ccccc2c1C(=O)N1CCN(C2CCN(C(=O)OC)CC2)CC1 | 175 nM | – | – | – | – |
| CCNC(=O)Nc1sc2ccccc2c1C(=O)N1CCN(C2CCN(C(=O)OC3CCCC3)CC2)CC1 | 52 nM | – | – | – | 512 nM |
| CCNC(=O)Nc1sc2cc(OC)ccc2c1C(=O)N1CCN(C2CCN(C(=O)OC(C)(C)C(F)(F)F)CC2)CC1 | 27 nM | – | 29% | – | 67 nM |
| CCNC(=O)Nc1sc2ccccc2c1C(=O)N1CCN(C2CCN(C(=O)OC(C)(C)CF)CC2)CC1 | 17 nM | 98% | 3% | – | 61 nM |
| CCNC(=O)Nc1sc2ccc(C)cc2c1C(=O)N1CCN(C2CCN(C(=O)OC(C)C)CC2)CC1 | 32 nM | – | 3% | – | 254 nM |
| CCNC(=O)Nc1sc2ccccc2c1C(=O)N1CCN(C2CCN(C(=O)CC)CC2)CC1 | 597 nM | – | – | – | – |
| CCNC(=O)Nc1sc2cnccc2c1C(=O)N1CCN(C2CCN(C(=O)OC(C)(C)C(F)(F)F)CC2)CC1 | 41 nM | – | 67% | – | 152 nM |
| CCNC(=O)Nc1sc2ccccc2c1C(=O)N1CCN(C2CCN(C(C)=O)CC2)CC1 | 1864 nM | – | – | – | – |

More lines, main results first:

| IC50 [1] | remaining at 3 h [3] | remaining at 0.25 h [4] | IC50 [5] | SMILES | IC50 [2] |
| --- | --- | --- | --- | --- | --- |
| 117 nM | – | – | – | CCNC(=O)Nc1sc2ccncc2c1C(=O)N1CCN(C2CCN(C(=O)OC(C)(C)C(F)(F)F)CC2)CC1 | – |
| 32 nM | – | 84% | – | CCNC(=O)Nc1sc2cc(C)ccc2c1C(=O)N1CCN(C2CCN(C(=O)OC(C)(C)CF)CC2)CC1 | 73 nM |
| 119 nM | – | – | – | CCNC(=O)Nc1sc2ccccc2c1C(=O)N1CCN(C2CCN(C(=O)NC(C)(C)C)CC2)CC1 | 775 nM |
| 60 nM | – | 77% | – | CCNC(=O)Nc1sc2cc(C)ccc2c1C(=O)N1CCN(C2CCN(C(=O)OC(C)C)CC2)CC1 | 628 nM |
| 207 nM | – | – | – | CCCCC(=O)N1CCC(N2CCN(C(=O)c3c(NC(=O)NCC)sc4ccccc34)CC2)CC1 | – |
| – | – | – | 70 nM | CC(=O)N1CCC(C(=O)N2CCC(N3CCN(C(=O)c4cc(-c5ccc(C)cc5)nc(-c5ccc(C)cc5)c4)CC3)CC2)CC1 | – |
| 38 nM | – | 51% | – | CCNC(=O)Nc1sc2cc(Cl)ccc2c1C(=O)N1CCN(C2CCN(C(=O)OC(C)(C)C(F)(F)F)CC2)CC1 | – |
| 144 nM | – | – | – | CCNC(=O)Nc1sc2ccccc2c1C(=O)N1CCN(C2CCN(C(=O)CC(C)C)CC2)CC1 | – |
| 109 nM | – | – | – | CCNC(=O)Nc1sc2ccccc2c1C(=O)N1CCN(C2CCN(C(=O)C(C)(C)C)CC2)CC1 | 450 nM |
| 242 nM | – | – | – | CCCC(=O)N1CCC(N2CCN(C(=O)c3c(NC(=O)NCC)sc4ccccc34)CC2)CC1 | – |
| 81 nM | – | – | – | CCNC(=O)Nc1sc2ccccc2c1C(=O)N1CCN(C2CCN(C(=O)C3CCCCC3)CC2)CC1 | 146 nM |
| 31 nM | 100% | 5% | – | CCNC(=O)Nc1sc2ccccc2c1C(=O)N1CCN(C2CCN(C(=O)OC(C)(C)C(F)(F)F)CC2)CC1 | 81 nM |
| 45 nM | – | 3% | – | CCNC(=O)Nc1sc2ncccc2c1C(=O)N1CCN(C2CCN(C(=O)OC(C)(C)C(F)(F)F)CC2)CC1 | 67 nM |
| 131 nM | – | – | – | CCNC(=O)Nc1sc2ccccc2c1C(=O)N1CCN(C2CCN(C(=O)C(C)C)CC2)CC1 | – |
| 98 nM | – | 7% | – | CCNC(=O)Nc1sc2cc(C(F)(F)F)ccc2c1C(=O)N1CCN(C2CCN(C(=O)OC(C)(C)C(F)(F)F)CC2)CC1 | – |
| 33 nM | – | – | – | CC(=O)N1CCC(C(=O)N2CCC(N3CCN(C(=O)c4cc(-c5ccc(C)cc5)nc(-c5ccc6[nH]c(C)c(C)c6c5)c4)CC3)CC2)CC1 | 294 nM |
